The source made the active and inactive calls. The rule behind the calls is not given here.
Key:
[1] = Antiproliferative activity against human MOLM16 cells assessed as reduction in cell viability incubated for 4 days by cell-titer glo luminescent assay; type: functional, cell-based; settings: MOLM16, 96 h
Method in brief: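 Viability assay: cells incubated with serially diluted compounds for 4 days, viability read by CellTiter-Glo luminescence; IC50 from concentration–response.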

[2] = molecular target: Protein cereblon/Signal transducer and activator of transcription 3 (Homo sapiens, UniProt P40763+Q96SW2); assay: Protac activity at CRBN/STAT3 in human MOLM16 cells assessed as degradation of STAT3 at 0.01 to 10 uM incubated for 4 hrs by Western blot analysis; type: cell-based
Method in brief: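 Molm-16 cells treated 4 h with test compound at 0.01–10 μM, or control compounds at 10 μM. Lysates separated by SDS–PAGE, transferred to PVDF, blocked 1 h in 5% blocker/TBST, probed for each STAT protein, and detected by chemiluminescence.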

[3] = molecular target: Protein cereblon/Signal transducer and activator of transcription 2 (Homo sapiens) (UniProt Q96SW2+P52630); assay: Protac activity at CRBN/STAT2 in human SUDHL1 cells assessed as degradation of STAT2 at 0.01 to 10 uM incubated for 18 hrs by Western blot analysis; type: cell-based
Method in brief: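 SU-DHL-1 cells treated 18 h with test compound at 0.01–10 μM, or control compounds at 10 μM. Lysates separated by SDS–PAGE, transferred to PVDF, blocked 1 h in 5% blocker/TBST, probed for each STAT protein, and detected by chemiluminescence.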

Homo sapiens [4] = organism: Homo sapiens; assay: Selectivity index, ratio of protac activity at CRBN/STAT4 in human MOLM16 cells to protac activity at CRBN/STAT3 in human MOLM16 cells; type: cell-based
Method in brief: (§1)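 Molm-16 cells treated 4 h with compound at 0.01–10 μM, or controls at 10 μM. Western blot of lysates: SDS–PAGE, PVDF, 1 h block in 5% blocker/TBST, primary and secondary antibodies, chemiluminescent detection. STAT1, -2, -4, -5A/B and -6 levels read against STAT3 to give degradation selectivity.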

Homo sapiens [5] = organism: Homo sapiens; assay: Selectivity index, ratio of protac activity at CRBN/STAT5B in human MOLM16 cells to protac activity at CRBN/STAT3 in human MOLM16 cells; type: cell-based; method in brief: as §1
Homo sapiens [6] = organism: Homo sapiens; assay: Selectivity index, ratio of protac activity at CRBN/STAT5B in human SUDHL1 cells to protac activity at CRBN/STAT3 in human SUDHL1 cells; type: cell-based
Method in brief: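 SU-DHL-1 cells treated 18 h with compound at 0.01–10 μM, or controls at 10 μM. Immunoblotting used SDS–PAGE, PVDF transfer, 1 h block in 5% blocker/TBST, primary and secondary antibodies and chemiluminescence. Levels of other STAT family members compared with STAT3 to express degradation selectivity.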

Mus musculus = assay: In vivo degradation of phosphorylated STAT3 Y705 in SCID mouse xenografted with MOLM-16 cells at 50 mg/kg, iv measured upto 1 hr by Western blot analysis relative to control; type: functional
Method in brief: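 SCID mice bearing subcutaneous Molm-16 tumors (3 × 10^6 cells in Matrigel; treated at ~150 mm3) given a single intravenous dose in 10% PEG400 + 90% PBS, or vehicle. Tumors harvested at time points. Lysates immunoblotted for total STAT3 and pSTAT3 Y705, compared with vehicle control.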

Sequence of Protein cereblon/Signal transducer and activator of transcription 2 (Homo sapiens) (P52630 whole entry, looked up): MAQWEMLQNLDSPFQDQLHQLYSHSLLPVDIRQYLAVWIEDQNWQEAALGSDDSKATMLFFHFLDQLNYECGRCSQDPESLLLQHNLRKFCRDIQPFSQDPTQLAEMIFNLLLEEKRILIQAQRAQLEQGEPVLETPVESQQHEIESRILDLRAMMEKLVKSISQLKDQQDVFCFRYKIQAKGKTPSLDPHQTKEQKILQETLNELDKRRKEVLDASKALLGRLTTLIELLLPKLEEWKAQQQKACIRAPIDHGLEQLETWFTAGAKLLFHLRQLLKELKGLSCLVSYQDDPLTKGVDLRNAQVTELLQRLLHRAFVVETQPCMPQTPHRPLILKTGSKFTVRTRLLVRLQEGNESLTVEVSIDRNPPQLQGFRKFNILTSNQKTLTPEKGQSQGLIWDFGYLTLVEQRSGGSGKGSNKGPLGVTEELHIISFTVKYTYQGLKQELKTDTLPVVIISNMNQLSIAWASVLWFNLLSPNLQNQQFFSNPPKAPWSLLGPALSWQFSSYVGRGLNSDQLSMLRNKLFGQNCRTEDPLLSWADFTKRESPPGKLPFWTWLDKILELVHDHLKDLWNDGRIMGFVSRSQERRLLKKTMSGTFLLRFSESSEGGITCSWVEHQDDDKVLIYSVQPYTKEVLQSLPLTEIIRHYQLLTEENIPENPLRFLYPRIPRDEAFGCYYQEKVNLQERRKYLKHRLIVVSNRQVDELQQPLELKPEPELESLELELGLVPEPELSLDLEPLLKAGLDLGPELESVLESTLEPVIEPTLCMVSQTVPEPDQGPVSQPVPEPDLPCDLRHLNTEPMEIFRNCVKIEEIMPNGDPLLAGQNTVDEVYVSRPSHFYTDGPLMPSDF
Sequence of Protein cereblon/Signal transducer and activator of transcription 2 (Homo sapiens) (Q96SW2 whole entry, looked up): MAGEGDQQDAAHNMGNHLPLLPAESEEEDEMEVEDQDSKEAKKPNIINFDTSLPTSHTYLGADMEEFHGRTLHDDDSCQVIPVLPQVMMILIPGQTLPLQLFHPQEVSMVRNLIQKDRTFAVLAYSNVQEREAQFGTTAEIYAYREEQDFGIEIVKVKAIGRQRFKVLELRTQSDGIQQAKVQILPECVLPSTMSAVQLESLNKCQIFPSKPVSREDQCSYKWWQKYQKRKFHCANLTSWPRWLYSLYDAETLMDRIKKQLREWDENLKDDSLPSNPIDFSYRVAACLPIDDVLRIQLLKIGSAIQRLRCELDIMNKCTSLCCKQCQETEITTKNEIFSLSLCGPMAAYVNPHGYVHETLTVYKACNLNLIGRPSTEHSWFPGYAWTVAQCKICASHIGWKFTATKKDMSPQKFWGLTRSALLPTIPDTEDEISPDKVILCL
Sequence of Protein cereblon/Signal transducer and activator of transcription 3 (P40763 2-770 limits assumed): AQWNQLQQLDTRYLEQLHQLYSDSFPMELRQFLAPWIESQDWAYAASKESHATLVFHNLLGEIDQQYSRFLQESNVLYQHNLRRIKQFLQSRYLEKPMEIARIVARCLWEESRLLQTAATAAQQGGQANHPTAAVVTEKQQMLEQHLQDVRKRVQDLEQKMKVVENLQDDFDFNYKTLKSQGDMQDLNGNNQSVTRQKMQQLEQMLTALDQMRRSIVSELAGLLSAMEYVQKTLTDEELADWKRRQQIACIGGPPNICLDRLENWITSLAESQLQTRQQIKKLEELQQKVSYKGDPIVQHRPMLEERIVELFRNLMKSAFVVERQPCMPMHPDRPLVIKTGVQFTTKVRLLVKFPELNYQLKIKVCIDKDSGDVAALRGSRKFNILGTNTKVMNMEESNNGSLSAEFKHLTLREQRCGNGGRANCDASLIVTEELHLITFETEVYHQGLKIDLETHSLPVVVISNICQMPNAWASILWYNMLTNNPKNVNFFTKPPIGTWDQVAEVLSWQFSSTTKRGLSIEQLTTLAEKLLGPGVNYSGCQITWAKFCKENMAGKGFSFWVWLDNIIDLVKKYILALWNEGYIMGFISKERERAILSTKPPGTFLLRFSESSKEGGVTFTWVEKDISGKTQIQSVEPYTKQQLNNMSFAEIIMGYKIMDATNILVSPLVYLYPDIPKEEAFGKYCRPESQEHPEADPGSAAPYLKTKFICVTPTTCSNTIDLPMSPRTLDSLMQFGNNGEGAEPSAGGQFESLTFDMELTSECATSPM
Sequence of Protein cereblon/Signal transducer and activator of transcription 3 (Q96SW2 whole entry partner): as the sequence (Q96SW2 whole entry, looked up) above

Q: With NC(=O)CC[C@H](NC(=O)[C@@H]1CC[C@@H]2CCN(C(=O)CCCCCC#Cc3cccc4c3CN(C3CCC(=O)NC3=O)C4=O)C[C@H](NC(=O)c3cc4cc(C(F)(F)P(=O)(O)O)ccc4[nH]3)C(=O)N21)C(=O)NC(c1ccccc1)c1ccccc1 (some centres not stated) as the compound, how does the IC50 [1] read?
A: Its IC50 is 13 nM.

Q: What about the Activity [2] of the same compound?
A: Its Activity is “Active”.

Q: What about the Activity [3] of the same compound?
A: The Activity was “inactive”.

Q: What about the Ratio (Homo sapiens [4]) of the same compound?
A: Its Ratio is greater than 100.

Q: What about the Ratio (Homo sapiens [5]) of the same compound?
A: The Ratio was greater than 100.

Q: What about the Ratio (Homo sapiens [6]) of the same compound?
A: Its Ratio is greater than 100.

Q: What about the Activity (Mus musculus) of the same compound?
A: Its Activity is greater than 90%.
